According to ChEMBL document CHEMBL4330106, “A new class of pentapeptide KISS1 receptor agonists with hypothalamic-pituitary-gonadal axis activation” (Bioorg Med Chem Lett, 2019):
Square brackets hold non-standard residues; d marks the D form. Peptide text beside a SMILES is read from it. * marks the point of attachment. Propanoyl(3-indol-3-yl) = O=C(CCc1c[nH]c2ccccc12)*; Propanoyl(3-(4-pyridyl)) = O=C(CCc1ccncc1)*; Arg(Me) = CNC(=N)NCCC[C@H](N)C(=O)O; Hydrocinnamoyl = O=C(CCc1ccccc1)*; Hexanoyl = CCCCCC(=O)*; Bz = O=C(c1ccccc1)*; azaGly = NNC(=O)O

Assays:
[1] = Retention time of the compound by reverse-phase HPLC method; assay type: physicochemical
In short: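 RP-HPLC on C18 monolith column. Linear gradient of 0.1% TFA water / 0.1% TFA acetonitrile, A/B 95/5 to 35/65 over 10 min, 3.0 mL/min.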

KiSS-1 receptor = KiSS-1 receptor (Homo sapiens, UniProt Q969F8); assay: Agonist activity at human KISS1R expressed in CHO cells assessed as increase in calcium mobilization measured at 2 secs interval for 2 mins by fluo-4 NW dye based FLIPR assay; assay type: functional, cell-based
In short: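 Ligand-induced Ca2+ rise in CHO cells expressing human KISS1R, read on a fluorometric imaging plate reader (FLIPR); agonist potency reported as EC50 (nM).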

Chain of KiSS-1 receptor (Q969F8 whole entry): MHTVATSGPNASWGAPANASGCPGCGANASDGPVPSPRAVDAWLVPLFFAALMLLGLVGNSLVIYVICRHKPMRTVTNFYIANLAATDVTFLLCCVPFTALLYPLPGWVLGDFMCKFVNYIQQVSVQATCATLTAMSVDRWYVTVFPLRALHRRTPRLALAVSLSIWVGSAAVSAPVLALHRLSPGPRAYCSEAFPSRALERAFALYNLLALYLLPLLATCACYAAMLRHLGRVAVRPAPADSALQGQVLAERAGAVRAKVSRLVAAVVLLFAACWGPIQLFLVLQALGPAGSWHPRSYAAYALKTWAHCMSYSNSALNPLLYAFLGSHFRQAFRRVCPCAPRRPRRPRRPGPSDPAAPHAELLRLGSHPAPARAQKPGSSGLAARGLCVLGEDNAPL

| Structure (SMILES) | Retention_time [1] | EC50 (KiSS-1 receptor) |
| --- | --- | --- |
| CNC(=N)NCCC[C@H](NC(=O)[C@H](CC(C)C)NC(=O)NNC(=O)[C@H](Cc1ccccc1)NC(=O)CCc1c[nH]c2ccccc12)C(=O)N[C@@H](Cc1ccccc1)C(N)=O ({Propanoyl(3-indol-3-yl)}-F[azaGly]L[Arg(Me)]F-NH2) | 6.58 min | 0.62 nM |
| CNC(=N)NCCC[C@H](NC(=O)[C@H](CC(C)C)NC(=O)NNC(=O)[C@H](Cc1ccccc1)NC(=O)[C@H](CO)NC(=O)[C@H](CC(N)=O)NC(=O)[C@H](Cc1c[nH]c2ccccc12)NC(C)=O)C(=O)N[C@@H](Cc1ccccc1)C(N)=O (Ac-WNSF[azaGly]L[Arg(Me)]F-NH2) | 5.76 min | 2.1 nM |
| CNC(=N)NCCC[C@H](NC(=O)[C@H](CC(C)C)NC(=O)NNC(=O)[C@H](Cc1ccccc1)NC(=O)c1ccccn1)C(=O)N[C@@H](Cc1c[nH]c2ccccc12)C(N)=O | 6.02 min | 0.037 nM |
| CNC(=N)NCCC[C@H](NC(=O)[C@H](CC(C)C)NC(=O)NNC(=O)[C@H](Cc1ccccc1)NC(=O)C1CC1)C(=O)N[C@@H](Cc1c[nH]c2ccccc12)C(N)=O | 5.7 min | 0.028 nM |
| CNC(=N)NCCC[C@H](NC(=O)[C@H](CC(C)C)NC(=O)NNC(=O)[C@H](Cc1ccccc1)NC(=O)c1ccc[nH]1)C(=O)N[C@@H](Cc1c[nH]c2ccccc12)C(N)=O | 5.91 min | 0.23 nM |
| CNC(=N)NCCC[C@H](NC(=O)[C@H](CC(C)C)NC(=O)NNC(=O)[C@H](Cc1ccccc1)NC(=O)Cc1ccccc1)C(=O)N[C@@H](Cc1c[nH]c2ccccc12)C(N)=O | 6.49 min | 0.27 nM |
| CNC(=N)NCCC[C@H](NC(=O)[C@H](CC(C)C)NC(=O)NNC(=O)[C@H](Cc1ccccc1)NC(=O)[C@H](CO)NC(=O)[C@H](CC(N)=O)NC(=O)CCc1c[nH]c2ccccc12)C(=O)N[C@@H](Cc1ccccc1)C(N)=O ({Propanoyl(3-indol-3-yl)}-NSF[azaGly]L[Arg(Me)]F-NH2) | 5.95 min | 0.13 nM |
| CNC(=N)NCCC[C@H](NC(=O)[C@H](CC(C)C)NC(=O)NNC(=O)[C@H](Cc1ccccc1)NC(=O)c1ccoc1)C(=O)N[C@@H](Cc1c[nH]c2ccccc12)C(N)=O | 5.88 min | 0.11 nM |
| CNC(=N)NCCC[C@H](NC(=O)[C@H](CC(C)C)NC(=O)NNC(=O)[C@@H](N)Cc1ccccc1)C(=O)N[C@@H](Cc1ccccc1)C(N)=O (H-F[azaGly]L[Arg(Me)]F-NH2) | 4.29 min | 130 nM |
| CNC(=N)NCCC[C@H](NC(=O)[C@H](CC(C)C)NC(=O)NNC(=O)[C@H](Cc1ccccc1)NC(=O)c1c[nH]cn1)C(=O)N[C@@H](Cc1c[nH]c2ccccc12)C(N)=O | 4.47 min | 0.24 nM |
| CCC(=O)N[C@@H](Cc1ccccc1)C(=O)NNC(=O)N[C@@H](CC(C)C)C(=O)N[C@@H](CCCNC(=N)NC)C(=O)N[C@@H](Cc1c[nH]c2ccccc12)C(N)=O | 5.52 min | 0.13 nM |
| CNC(=N)NCCC[C@H](NC(=O)[C@H](CC(C)C)NC(=O)NNC(=O)[C@H](Cc1ccccc1)NC(=O)CCc1c[nH]c2ccccc12)C(=O)N[C@@H](Cc1c[nH]c2ccccc12)C(N)=O | 6.67 min | 0.022 nM |
| CNC(=N)NCCC[C@H](NC(=O)[C@H](CC(C)C)NC(=O)NNC(=O)[C@H](Cc1ccccc1)NC(=O)[C@H](CO)NC(=O)[C@H](CC(N)=O)NC(=O)CCc1ccccc1)C(=O)N[C@@H](Cc1ccccc1)C(N)=O (Hydrocinnamoyl-NSF[azaGly]L[Arg(Me)]F-NH2) | 5.9 min | 0.17 nM |
| CCCCCC(=O)N[C@@H](Cc1ccccc1)C(=O)NNC(=O)N[C@@H](CC(C)C)C(=O)N[C@@H](CCCNC(=N)NC)C(=O)N[C@@H](Cc1ccccc1)C(N)=O (Hexanoyl-F[azaGly]L[Arg(Me)]F-NH2) | 6.66 min | 1.4 nM |
| CNC(=N)NCCC[C@H](NC(=O)[C@H](CC(C)C)NC(=O)NNC(=O)[C@H](Cc1ccccc1)NC(=O)c1ccccc1)C(=O)N[C@@H](Cc1ccccc1)C(N)=O (Bz-F[azaGly]L[Arg(Me)]F-NH2) | 6.21 min | 0.6 nM |
| CNC(=N)NCCC[C@H](NC(=O)[C@H](CC(C)C)NC(=O)NNC(=O)[C@H](Cc1ccccc1)NC(C)=O)C(=O)N[C@@H](Cc1ccccc1)C(N)=O (Ac-F[azaGly]L[Arg(Me)]F-NH2) | 5.02 min | 0.33 nM |
| CNC(=N)NCCC[C@H](NC(=O)[C@H](CC(C)C)NC(=O)NNC(=O)[C@H](Cc1ccccc1)NC(=O)[C@H](CO)NC(=O)[C@H](CC(N)=O)NC(=O)[C@@H](N)Cc1c[nH]c2ccccc12)C(=O)N[C@@H](Cc1ccccc1)C(N)=O (H-WNSF[azaGly]L[Arg(Me)]F-NH2) | 5.03 min | 7.7 nM |
| CNC(=N)NCCC[C@H](NC(=O)[C@H](CC(C)C)NC(=O)NNC(=O)[C@H](Cc1ccccc1)NC(=O)[C@H](CO)NC(=O)CCc1c[nH]c2ccccc12)C(=O)N[C@@H](Cc1ccccc1)C(N)=O ({Propanoyl(3-indol-3-yl)}-SF[azaGly]L[Arg(Me)]F-NH2) | 6.17 min | 8.2 nM |
| CNC(=N)NCCC[C@H](NC(=O)[C@H](CC(C)C)NC(=O)NNC(=O)[C@H](Cc1ccccc1)NC(=O)C(C)C)C(=O)N[C@@H](Cc1c[nH]c2ccccc12)C(N)=O | 5.88 min | 0.058 nM |
| CNC(=N)NCCC[C@H](NC(=O)[C@H](CC(C)C)NC(=O)NNC(=O)[C@H](Cc1ccccc1)NC(=O)C1CCCCC1)C(=O)N[C@@H](Cc1c[nH]c2ccccc12)C(N)=O | 6.7 min | 0.12 nM |
| CNC(=N)NCCC[C@H](NC(=O)[C@H](CC(C)C)NC(=O)NNC(=O)[C@H](Cc1ccccc1)NC(=O)c1cccnc1)C(=O)N[C@@H](Cc1c[nH]c2ccccc12)C(N)=O | 4.69 min | 0.16 nM |
| CNC(=N)NCCC[C@H](NC(=O)[C@H](CC(C)C)NC(=O)NNC(=O)[C@H](Cc1ccccc1)NC(=O)[C@H](CO)NC(=O)[C@H](CC(N)=O)NC(=O)[C@H](Cc1c[nH]c2ccccc12)NC(=O)[C@H](N)Cc1ccc(O)cc1)C(=O)N[C@@H](Cc1ccccc1)C(N)=O (H-[dY]WNSF[azaGly]L[Arg(Me)]F-NH2) | 5.54 min | 0.057 nM |
| CNC(=N)NCCC[C@H](NC(=O)[C@H](CC(C)C)NC(=O)NNC(=O)[C@H](Cc1ccccc1)NC(=O)[C@H](CO)NC(=O)[C@H](CC(N)=O)NC(=O)CCc1ccncc1)C(=O)N[C@@H](Cc1ccccc1)C(N)=O ({Propanoyl(3-(4-pyridyl))}-NSF[azaGly]L[Arg(Me)]F-NH2) | 4.51 min | 1.5 nM |
